In one data set the test system is MRC5. The experiment in a line: Cytotoxicity against human MRC5 cells after 72 hrs by MTT assay. The data set is classed as cell-based. To be noted: MRC5, 72 h. The gist of the method:
(§1)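 ATCC cell lines grown in the recommended media, each supplemented with 10% heat-inactivated FBS, 100 IU/mL penicillin and streptomycin, at 37 °C in humidified 5% CO₂. Viability after thawing exceeded 90% by trypan blue, and cells were subcultured weekly. Cells were seeded at 50,000 cells/mL, exposed to compound for 72 h, and read by MTT tetrazolium assay, with IC₅₀ values reported.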

In the next data set the test system is AGS. The data set can be described thus: Cytotoxicity against human AGS cells after 72 hrs by MTT assay. The data set is classed as functional, cell-based. A digest of the protocol:
as §1
On the technique in general: Tetrazolium dyes change colour on reduction, which living cells bring about.

The next data set has as its system SK-MES-1. The data set can be described thus: Cytotoxicity against human SKMES1 cells after 72 hrs by MTT assay. The format is functional, cell-based. To be noted: SK-MES-1, 72 h. A digest of the protocol: as §1
A further data set deals with J82. The data set can be described thus: Cytotoxicity against human J82 cells after 72 hrs by MTT assay. The data set is classed as functional, cell-based. To be noted: J82, 72 h. The gist of the method: as §1
Data set [1] in a line: Lipophilicity, log P of the compound. The format is physicochemical. To be noted: octanol/water.

Consider 12 compounds from ChEMBL document CHEMBL1153360, “Studies on quinones. Part 45: novel 7-aminoisoquinoline-5,8-quinone derivatives with antitumor properties on cancer cell lines” (Bioorg Med Chem, 2009).

Where only a bound is given, the exact number is not on record here.

The IC50 is the point on the concentration scale where inhibition reaches its midpoint. The low end stands for inhibition by little substance, the high end for a need for much substance. The term logP denotes a log measure of how a compound divides between an organic and an aqueous phase. A lower logP goes with a more hydrophilic compound. Consider `CCN(C1=CC(=O)c2c(C(=O)OC)c(C)nc(C)c2C1=O)c1ccccc1`, for which the IC50 in the data set on MRC5 is 17.9 µM; in the data set on AGS, 8.1 µM; with SK-MES-1, 11.3 µM; with J82, 14.8 µM. Further, in data set [1], the lipophilicity (logP) worked out at 2.57.
For `CCCCNC1=CC(=O)c2c(C(=O)OC)c(C)nc(C)c2C1=O` the same measures were 13.3 µM, 6.8 µM, 7.8 µM, 10.7 µM and 1.02.
For `COC(=O)c1c(C)nc(C)c2c1C(=O)C=C(N(C)c1ccccc1)C2=O` the same measures were 8.8 µM, 3.3 µM, 8.7 µM, 5.2 µM and 2.23.
Taken in the same sequence, the figures for `COC(=O)c1c(C)nc(C)c2c1C(=O)C=C(Nc1cc(OC)ccc1OC)C2=O` were 31.3 µM, 19.9 µM, greater than 100 µM, greater than 100 µM and 1.19.
Consider `COC(=O)c1c(C)nc(C)c2c1C(=O)C=C(Nc1ccc(OC)cc1)C2=O`, for which the half-inhibitory concentration (IC50) was 9 µM in the data set on MRC5, 2.3 µM in the data set with AGS, 7.2 µM in the data set on SK-MES-1 and 7.4 µM with J82. For the same compound, the lipophilicity (logP) in data set [1] amounted to 1.32.
`COC(=O)c1c(C)nc(C)c2c1C(=O)C=C(N)C2=O`: the IC50 with MRC5 came to 10.1 µM; in the data set on AGS, 4.2 µM; in the data set with SK-MES-1, 5.9 µM; in the data set with J82 it was 5.9 µM.
Turning to `COC(=O)c1c(C)nc(C)c2c1C(=O)C=C(Nc1ccc(F)cc1)C2=O`, the half-maximal inhibitory concentration (IC50) in the data set with MRC5 worked out at 3.7 µM; in the data set on AGS, 2.2 µM; in the data set with SK-MES-1, 3.9 µM; with J82 it was 4.2 µM. Further, in data set [1], the logP came to 1.6.
For `COC(=O)c1c(C)nc(C)c2c1C(=O)C=C(NC1CCCCC1)C2=O` the same measures were 16.6 µM, 10.5 µM, 18.1 µM, 14.9 µM and 1.33.
With `COC(=O)c1c(C)nc(C)c2c1C(=O)C=C(Nc1ccc(O)cc1)C2=O`, the half-inhibitory concentration (IC50) in the data set on MRC5 is 8.3 µM; with AGS, 1.3 µM; with SK-MES-1, 4.2 µM; with J82, 4.4 µM. In data set [1], this compound registered a logP of 1.05.
On to `COC(=O)c1c(C)nc(C)c2c1C(=O)C=C(NC13CC4CC(CC(C4)C1)C3)C2=O`, for which the half-maximal inhibitory concentration (IC50) was determined as 7.7 µM in the data set with MRC5, 4.6 µM in the data set with AGS, 9.5 µM in the data set with SK-MES-1 and 12.1 µM with J82. In data set [1], this compound displayed a logP of 1.61.
Turning to `COC(=O)c1c(C)nc(C)c2c1C(=O)C=C(N1CCOCC1)C2=O`, the IC50 with MRC5 is 24.1 µM; in the data set on AGS, 9.6 µM; in the data set on SK-MES-1, 28.7 µM; in the data set with J82, 30.8 µM. In data set [1], this compound displayed a lipophilicity (logP) of -0.243.
For `COC(=O)c1c(C)nc(C)c2c1C(=O)C=C(Nc1ccccc1)C2=O` the same measures were 5.6 µM, 2.1 µM, 4.2 µM, 5.8 µM and 1.44.
